{"data": "Published values gathered from unrelated publications", "target": "SRSF protein kinase 3 (SRPK3, Homo sapiens, UniProt Q9UPE1)", "note": "Each line is one published result; the experiments were not run side by side."}
{"Compound": "CC/C(=N\\NC(=O)NCc1cccc(O)c1)c1ccc(O)c(C)c1O", "effect on": "enzyme activity", "action": "inhibitor", "tested at": "0.1 µM", "endpoint": "inhibition", "value": "-2.9%"}
{"Compound": "CCCS(=O)(=O)Nc1ccc(F)c(C(=O)c2c[nH]c3ncc(-c4ccc(Cl)cc4)cc23)c1F", "effect on": "enzyme activity", "action": "inhibitor", "tested at": "1 µM", "endpoint": "inhibition", "value": "< 10%"}
{"Compound": "COc1cc2ncnc(Nc3ccc(Oc4ccccc4)cc3C)c2cc1OC", "effect on": "enzyme activity", "action": "inhibitor", "tested at": "1 µM", "endpoint": "inhibition", "value": "2%"}
{"Compound": "Cn1c2c(c3ccc(Cl)c(Cl)c31)C(C#N)C(C)(C)NC2=O (centres unmarked)", "effect on": "thermal stability", "technique": "DSF", "tested at": "10 µM", "endpoint": "ΔTm", "value": "1.5 °C"}
{"Compound": "CNC(=O)c1cc(Oc2ccc(NC(=O)Nc3ccc(Cl)c(C(F)(F)F)c3)cc2)ccn1", "effect on": "enzyme activity", "action": "inhibitor", "tested at": "10 µM", "endpoint": "inhibition", "value": "60%"}
{"Compound": "CN(C)C(=O)Cn1cc(-c2nc(C3(c4ccc(-c5cnc(N)nc5)cc4)CC3)no2)cn1", "effect on": "cell-free assay", "technique": "competition with immobilised ligand", "tested at": "1 µM", "endpoint": "remaining binding", "value": "100%"}
{"Compound": "COc1cc(Cl)c(C(=O)N[C@@H](CN[C@H]2CC[C@@H](N)CC2)Cc2ccc(C#N)cc2)cc1-c1ccc(CN[C@H](C)c2ccc(C)cc2)o1", "effect on": "enzyme activity", "action": "inhibitor", "tested at": "1 µM", "endpoint": "remaining activity", "value": "96%"}
{"Compound": "CCC(=O)N[C@@H]1CC[C@H](C(=O)N(C)c2ccc(-c3nc4ccccc4o3)cc2)C1", "effect on": "cell-free assay", "technique": "competition with immobilised ligand", "tested at": "1 µM", "endpoint": "remaining binding", "value": "100%"}
{"Compound": "Cc1ccc(Nc2nccc(N(C)c3ccc4c(C)n(C)nc4c3)n2)cc1S(N)(=O)=O", "effect on": "enzyme activity", "action": "inhibitor", "tested at": "10 µM", "endpoint": "inhibition", "value": "3%"}
{"Compound": "O=C(Nc1ccc(Oc2ccc(F)cc2)cc1)N1CCc2ncccc2[C@H]1c1ccc(F)cc1", "effect on": "cell-free assay", "technique": "competition with immobilised ligand", "tested at": "1 µM", "endpoint": "remaining binding", "value": "100%"}
{"Compound": "Cn1c2c(c3ccc(Cl)c(Cl)c31)C(C#N)C1(CCN(C(=O)OC(C)(C)C)CC1)NC2=O (racemic)", "effect on": "thermal stability", "technique": "DSF", "tested at": "10 µM", "endpoint": "ΔTm", "value": "0 °C"}
{"Compound": "Cc1cc(NC(=O)c2cccc3cc(-c4cccc5[nH]nc(N)c45)ccc23)ccc1F", "effect on": "enzyme activity", "action": "inhibitor", "tested at": "0.1 µM", "endpoint": "activity vs control", "value": "113%"}
{"Compound": "Cn1c2c(c3ccccc31)C(C#N)C(C)(C)NC2=O (centres unmarked)", "effect on": "thermal stability", "technique": "DSF", "tested at": "10 µM", "endpoint": "ΔTm", "value": "0.2 °C"}
{"Compound": "CS(=O)(=O)NCC[C@H](NC(=O)c1cncc2c1cnn2-c1ccc(F)cc1)c1ccnc(S(C)(=O)=O)c1", "effect on": "cell-free assay", "technique": "competition with immobilised ligand", "tested at": "1 µM", "endpoint": "remaining binding", "value": "100%"}
{"Compound": "Cc1ccc(NC(=O)c2ccc(C)c(C(F)(F)F)c2)cc1C#Cc1nn(C2CCC(O)CC2)c2ncnc(N)c12 (centres unmarked)", "effect on": "cell-free assay", "tested at": "10 µM", "endpoint": "remaining signal", "value": "56%"}
{"Compound": "CC1=C(C#N)[C@@H](c2ccc3[nH]nc(C)c3c2)C(C#N)=C(c2ccc(Cl)cc2)N1", "effect on": "cell-free assay", "technique": "competition with immobilised ligand", "tested at": "1 µM", "endpoint": "remaining binding", "value": "100%"}
{"Compound": "CC(C)(C)c1nc(-c2cccc(NS(=O)(=O)c3c(F)cccc3F)c2F)c(-c2ccnc(N)n2)s1", "effect on": "enzyme activity", "action": "inhibitor", "technique": "radiometric", "tested at": "1 µM", "endpoint": "remaining activity", "value": "105%"}
{"Compound": "O=c1nc(-c2ccccn2)sc2ccccc12", "effect on": "binding", "technique": "competition with immobilised ligand", "tested at": "1 µM", "endpoint": "remaining binding", "value": "100%"}
{"Compound": "CCOc1cc(-c2nncn2C)ccc1Nc1ncc2cc(C)nc(NCC(C)(C)C)c2n1", "effect on": "enzyme activity", "action": "inhibitor", "technique": "FRET", "tested at": "1 µM", "endpoint": "inhibition", "value": "< 15%"}
{"Compound": "CCN(CC)CCNC(=O)c1c(C)[nH]c(/C=C2\\C(=O)Nc3ccc(F)cc32)c1C", "effect on": "enzyme activity", "action": "inhibitor", "tested at": "0.3 µM", "endpoint": "inhibition", "value": "-4%"}
